Experimental findings from paper PMC5159310 (Bioorganic & medicinal chemistry letters, 2016) are described below.

Positions of bridges follow the written chain, without caps; N, C: chain ends. Non-standard residues stand in square brackets, D forms with d. Residues, ends and D or L forms follow the SMILES beside them. Nle = CCCC[C@H](N)C(=O)O

Data set [1] concerns the target bradykinin receptors (BRs). Briefly: Radioligand competition assay using [3H]BK in rat brain membranes. It is filed as binding. The settings on record: for BR, [3H]BK IC50 / BR, [3H]BK Log[IC50] / IC50: rat brain membranes, pH 6.8, [3H]BK; for BR, [3H]BK Log[IC50]: logarithmic value (negative); for IC50: read-out: BR, [3H]BK IC50. An outline of the steps:
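Competitive binding against [3H]BK in rat brain membranes at pH 6.8. Non-specific binding was defined with 10 μM kallidin. Data came from at least two independent experiments run in duplicate. IC50 was derived by nonlinear least-squares regression and also reported as a logarithmic value.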
A general note: Displacement assays read how much labelled ligand stays bound in the presence of the test substance.

Data set [2] is described as follows: Metabolic stability. It is filed as in vitro ADME. The settings on record: rat, plasma.

In the case of “H-c^1,5(-CH2CH2-)[Ala-Lys-Pro-Lys-Ala]-Lys-OH (AKPKA; not fully specified; -CH2CH2- dicarba bridge 1,5; C-terminal Lys; printed: Ala-Lys-Pro-Lys-Ala) [ligand 3]”, in data set [1], the “BR, [3H]BK IC50” value is on record as “no competition”.

“c^N,6[Lys-Leu-Arg-Ile-Arg-Glu]-Lys-OH (KLRIREK-OH; lactam N-6; SMILES CC[C@H](C)[C@@H]1NC(=O)[C@H](CCCNC(=N)N)NC(=O)[C@H](CC(C)C)NC(=O)[C@H](CCCCN)NC(=O)CC[C@@H](C(=O)N[C@@H](CCCCN)C(=O)O)NC(=O)[C@H](CCCNC(=N)N)NC1=O) [ligand 6]”: in data set [1], the “BR, [3H]BK Log[IC50]” value was −6.52+0.15 and the IC50 came to 302 nM.

Take `CCCC[C@H](NC(=O)[C@H](CCCCN)NC(=O)[C@@H]1CCCN1C(=O)[C@H](CCCCN)NC(=O)[C@@H](N)CCCC)C(=O)N[C@@H](CCCCN)C(=O)O` [ligand 1, H-Nle-Lys-Pro-Lys-Nle-Lys-OH] (H-[Nle]KPK[Nle]K-OH): the half-life in data set [2] is less than 1 h.

For “c^N,5[Leu-Arg-Ile-Arg-Glu]-Lys-OH (LRIREK-OH; lactam N-5; SMILES CC[C@H](C)[C@@H]1NC(=O)[C@H](CCCNC(=N)N)NC(=O)[C@H](CC(C)C)NC(=O)CC[C@@H](C(=O)N[C@@H](CCCCN)C(=O)O)NC(=O)[C@H](CCCNC(=N)N)NC1=O) [ligand 7]”, in data set [1], the “BR, [3H]BK Log[IC50]” value was −5.82+0.09 and the IC50 is 1510 nM. In addition, the “reduction of affinity at the BRs (fold)” value in data set [1] (compared with linear ligand 4) is on record as 22 fold.

In the case of “H-c^1,5(-cisCH=CH-)[Ala-Lys-Pro-Lys-Ala]-Lys-OH (AKPKA; not fully specified; cis-CH=CH- dicarba bridge 1,5; C-terminal Lys; printed: Ala-Lys-Pro-Lys-Ala) [ligand 2]”, the “BR, [3H]BK IC50” value in data set [1] was “no competition”.

`CC[C@H](C)[C@@H]1NC(=O)[C@H](CCCNC(=N)N)NC(=O)[C@H](CC(C)C)NC(=O)[C@H](Cc2ccccc2)NC(=O)CC[C@@H](C(=O)N[C@@H](CCCCN)C(=O)O)NC(=O)[C@H](CCCNC(=N)N)NC1=O` [ligand 5, c^N,6[Phe-Leu-Arg-Ile-Arg-Glu]-Lys-OH] (FLRIREK-OH; lactam N-6 (inferred)) gave a half-life in data set [2] of more than 5 h.

As usually defined, the IC50 is the point on the concentration scale where inhibition reaches its midpoint. The term half-life denotes how long it takes for the measured level to halve. Lower therefore signals rapid decline.
